{
  "source": "ChEMBL document CHEMBL4325897",
  "about": "“Discovery, synthesis of novel fusidic acid derivatives possessed amino-terminal groups at the 3-hydroxyl position with anticancer activity” (Eur J Med Chem, 2019)",
  "key": {"U-87 MG [1]": {"system": "U-87 MG", "experiment": "Cytotoxicity against human U87 cells assessed as reduction in cell viability after 72 hrs by MTT assay", "format": "functional, cell-based, U-87MG ATCC"}, "MKN-45 [2]": {"system": "MKN-45", "experiment": "Cytotoxicity against human MKN45 cells assessed as reduction in cell viability after 72 hrs by MTT assay", "format": "functional, cell-based", "details": "MKN-45, 72 h"}, "HeLa [3]": {"system": "HeLa", "experiment": "Antitumor activity against human HeLa cells xenografted in BALB/c mouse assessed as tumor growth inhibition at 50 mg/kg, ig bid measured every 3 days relative to control", "format": "functional", "details": "po, 72 h, read-out: TGI"}, "[4]": {"experiment": "Cytotoxicity against human JHH7 cells assessed as reduction in cell viability after 72 hrs by MTT assay", "format": "functional, cell-based", "details": "JHH7, 72 h"}, "HeLa [5]": {"system": "HeLa", "experiment": "Induction of apoptosis in human HeLa cells assessed as increase in early apoptotic cells at 2 uM after 24 hrs by TUNEL staining based fluorescence microscopic analysis", "format": "functional, cell-based", "outline": "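HeLa cells seeded at 2×10^4 cells/well on cover slips and grown 24 h, then treated at 2 μM for 24 h. Fixed, permeabilized, and incubated with TUNEL reaction mixture (labeling enzyme plus labeled dUTP) at 37 °C for 1 h. DAPI counterstain, and TUNEL-positive cells viewed by fluorescence microscopy.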"}, "[6]": {"experiment": "Cytotoxicity against human KBV cells assessed as cell viability at 1.5 uM after 72 hrs by MTT assay relative to control", "format": "functional", "details": "read-out: Activity", "outline": "(§1)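 Cells grown in DMEM with 10% heat-inactivated FCS and penicillin/streptomycin at 37 °C, 5% CO2, and used in log phase. Seeded in 96-well plates and exposed to compounds at 5 μM and 1.5 μM for 72 h. MTT added, formazan dissolved in DMSO, OD read at 570 nm, and survival rate calculated. Average of at least three independent experiments.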"}, "MKN-45 [7]": {"system": "MKN-45", "experiment": "Cytotoxicity against human MKN45 cells assessed as cell viability at 5 uM after 72 hrs by MTT assay relative to control", "format": "functional", "details": "MKN-45, 72 h, read-out: Activity", "outline": "as §1"}, "HeLa [8]": {"system": "HeLa", "experiment": "Cytotoxicity against human HeLa cells assessed as cell viability at 5 uM after 72 hrs by MTT assay relative to control", "format": "functional", "details": "read-out: Activity", "outline": "as §1"}, "HeLa [9]": {"system": "HeLa", "experiment": "Cytotoxicity against human HeLa cells assessed as reduction in cell viability after 72 hrs by MTT assay", "format": "functional, cell-based"}, "U-87 MG [10]": {"system": "U-87 MG", "experiment": "Cytotoxicity against human U87 cells assessed as cell viability at 5 uM after 72 hrs by MTT assay relative to control", "format": "functional, U-87MG ATCC", "details": "read-out: Activity", "outline": "as §1"}, "[11]": {"experiment": "Toxicity in BALB/c mouse xenografted with human HeLa cells assessed as body weight at 50 mg/kg, ig bid measured every 3 days (reference value: 21.2 +/- 1.5 g)", "format": "organism-based", "details": "in vivo, po, 72 h"}, "HeLa [12]": {"system": "HeLa", "experiment": "Induction of apoptosis in human HeLa cells assessed as increase in ratio of sub-G0 to G1 phase at 5 uM after 48 to 72 hrs by propidium iodide staining based FACS analysis", "format": "functional, cell-based"}, "HeLa [13]": {"system": "HeLa", "experiment": "Inhibition of protein synthesis in human HeLa cells assessed as decrease in puromycin-incorporated neo-synthesized proteins preincubated for 2 hrs followed by puromycin addition and measured after 10 mins by chemiluminescence assay", "format": "functional, cell-based", "outline": "(§2)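 HeLa cells at 70-80% confluence treated with compound for 2 h (range 1-10 μM), then pulsed with 10 μg/mL puromycin for 10 min. After ice-cold PBS washes, lysates run on SDS-PAGE and immunoblotted with anti-puromycin antibody (1:100, overnight, 4 °C) and HRP anti-mouse IgG. Read by enhanced chemiluminescence.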"}, "U-87 MG [14]": {"system": "U-87 MG", "experiment": "Cytotoxicity against human U87 cells assessed as cell viability at 1.5 uM after 72 hrs by MTT assay relative to control", "format": "functional, U-87MG ATCC", "details": "read-out: Activity", "outline": "as §1"}, "[15]": {"experiment": "Cytotoxicity against human KBV cells assessed as cell viability at 5 uM after 72 hrs by MTT assay relative to control", "format": "functional", "details": "read-out: Activity", "outline": "as §1"}, "MKN-45 [16]": {"system": "MKN-45", "experiment": "Cytotoxicity against human MKN45 cells assessed as cell viability at 1.5 uM after 72 hrs by MTT assay relative to control", "format": "functional", "details": "MKN-45, 72 h, read-out: Activity", "outline": "as §1"}, "[17]": {"experiment": "Toxicity in BALB/c mouse xenografted with human HeLa cells assessed as body weight at 25 mg/kg, ig bid measured every 3 days (reference value: 21.2 +/- 1.5 g)", "format": "organism-based", "details": "in vivo, po, 72 h"}, "HeLa [18]": {"system": "HeLa", "experiment": "Antitumor activity against human HeLa cells xenografted in BALB/c mouse assessed as tumor growth inhibition at 25 mg/kg, ig bid measured every 3 days relative to control", "format": "functional", "details": "po, 72 h, read-out: TGI"}, "HeLa [19]": {"system": "HeLa", "experiment": "Cytotoxicity against human HeLa cells assessed as cell viability at 1.5 uM after 72 hrs by MTT assay relative to control", "format": "functional", "details": "read-out: Activity", "outline": "as §1"}, "[20]": {"experiment": "Cytotoxicity against human KBV cells assessed as reduction in cell viability after 72 hrs by MTT assay", "format": "functional, cell-based"}, "Staphylococcus aureus": {"system": "Staphylococcus aureus", "experiment": "Antibacterial activity against Staphylococcus aureus", "format": "functional"}, "[21]": {"experiment": "Cytotoxicity against HEK293 cells assessed as reduction in cell viability after 72 hrs by MTT assay", "format": "cell-based", "details": "human"}, "HeLa [22]": {"system": "HeLa", "experiment": "Inhibition of protein synthesis in human HeLa cells assessed as decrease in puromycin-incorporated neo-synthesized proteins at 5 uM preincubated for 2 hrs followed by puromycin addition and measured after 10 mins by chemiluminescence assay", "format": "functional, cell-based", "outline": "as §2"}},
  "note": "Active and inactive are the calls of the source. No cut-off for these calls is given here.",
  "data": [
    {"smiles": "CC(=O)O[C@H]1C[C@@]2(C)[C@@H](C[C@@H](O)[C@H]3[C@@]4(C)CC[C@@H](OC(=O)CCN)[C@@H](C)[C@@H]4CC[C@@]32C)/C1=C(\\CCC=C(C)C)C(=O)OCc1ccccc1", "values": [
      {"measurement": "IC50", "setting": "U-87 MG [1]", "result": 2400, "unit": "nM"},
      {"measurement": "IC50", "setting": "MKN-45 [2]", "result": 1280, "unit": "nM"},
      {"measurement": "inhibition in vivo at 50 mg/kg", "setting": "HeLa [3]", "result": 45.5, "unit": "%"},
      {"measurement": "IC50", "setting": "[4]", "result": 3.18, "unit": "µM"},
      {"measurement": "Activity", "setting": "HeLa [5]", "result": "Active"},
      {"measurement": "viability at 1.5 µM", "setting": "[6]", "result": 14, "unit": "%"},
      {"measurement": "viability at 5 µM", "setting": "MKN-45 [7]", "result": 5, "unit": "%"},
      {"measurement": "viability at 5 µM", "setting": "HeLa [8]", "result": 13, "unit": "%"},
      {"measurement": "IC50", "setting": "HeLa [9]", "result": 3.57, "unit": "µM"},
      {"measurement": "viability at 5 µM", "setting": "U-87 MG [10]", "result": 9, "unit": "%"},
      {"measurement": "Activity", "setting": "[11]", "result": 20.5, "unit": "g"},
      {"measurement": "Activity", "setting": "HeLa [12]", "result": "Active"},
      {"measurement": "inhibition", "setting": "HeLa [13]", "result": "Dose-dependent effect"},
      {"measurement": "viability at 1.5 µM", "setting": "U-87 MG [14]", "result": 10, "unit": "%"},
      {"measurement": "viability at 5 µM", "setting": "[15]", "result": 12, "unit": "%"},
      {"measurement": "viability at 1.5 µM", "setting": "MKN-45 [16]", "result": 23, "unit": "%"},
      {"measurement": "Activity", "setting": "[17]", "result": 20.4, "unit": "g"},
      {"measurement": "inhibition in vivo at 25 mg/kg", "setting": "HeLa [18]", "result": 35.4, "unit": "%"},
      {"measurement": "viability at 1.5 µM", "setting": "HeLa [19]", "result": 32, "unit": "%"},
      {"measurement": "IC50", "setting": "[20]", "result": 1260, "unit": "nM"}
    ]},
    {"smiles": "CC(=O)O[C@H]1C[C@@]2(C)[C@@H](C[C@@H](O)[C@H]3[C@@]4(C)CC[C@@H](O)[C@@H](C)[C@@H]4CC[C@@]32C)/C1=C(\\CCC=C(C)C)C(=O)O", "note": "[FUSIDIC ACID]", "values": [
      {"measurement": "MIC", "setting": "Staphylococcus aureus", "result": "≤ 0.25", "unit": "µg/mL"},
      {"measurement": "IC50", "setting": "U-87 MG [1]", "result": "> 100000", "unit": "nM"},
      {"measurement": "CC50 at 72 h", "setting": "[21]", "result": "> 32", "unit": "µg/mL"},
      {"measurement": "IC50", "setting": "MKN-45 [2]", "result": "> 100000", "unit": "nM"},
      {"measurement": "IC50", "setting": "[4]", "result": "> 100", "unit": "µM"},
      {"measurement": "Activity", "setting": "HeLa [5]", "result": "inactive"},
      {"measurement": "viability at 1.5 µM", "setting": "[6]", "result": 71, "unit": "%"},
      {"measurement": "inhibition", "setting": "HeLa [22]", "result": "inactive"},
      {"measurement": "viability at 5 µM", "setting": "MKN-45 [7]", "result": 83, "unit": "%"},
      {"measurement": "viability at 5 µM", "setting": "HeLa [8]", "result": 73, "unit": "%"},
      {"measurement": "IC50", "setting": "HeLa [9]", "result": "> 100", "unit": "µM"},
      {"measurement": "viability at 5 µM", "setting": "U-87 MG [10]", "result": 87, "unit": "%"},
      {"measurement": "Activity", "setting": "HeLa [12]", "result": "inactive"},
      {"measurement": "viability at 1.5 µM", "setting": "U-87 MG [14]", "result": 92, "unit": "%"},
      {"measurement": "viability at 5 µM", "setting": "[15]", "result": 67, "unit": "%"},
      {"measurement": "viability at 1.5 µM", "setting": "MKN-45 [16]", "result": 80, "unit": "%"},
      {"measurement": "viability at 1.5 µM", "setting": "HeLa [19]", "result": 70, "unit": "%"},
      {"measurement": "IC50", "setting": "[20]", "result": "> 100000", "unit": "nM"}
    ]}
  ]
}
